Data published in ChEMBL document CHEMBL1649289, “Paradoxical growth of Candida dubliniensis does not preclude in vivo response to echinocandin therapy” (2009).
In brackets after ≈: the same amount, converted by molar mass. Starred links: 1 amine or outer side, 2 acyl side, 3 side chain; linkers in the order of their positions; H or OH if unused. Positions of bridges follow the written chain, without caps; N, C: chain ends. Non-standard residues stand in square brackets, D forms with d. Residues, ends and D or L forms follow the SMILES beside them. *: point of attachment. pTerphenylCO(4''-OnC5H11) = CCCCCOc1ccc(-c2ccc(-c3ccc(C(=O)*)cc3)cc2)cc1; Orn(4R-OH,5R-OH) = O=C([C@H](C[C@@H](O)[C@@H](O)N[*:3])N[*:1])[*:2]; hTyr(3S-OH,4S-OH) = N[C@H](C(=O)O)[C@H](O)[C@@H](O)c1ccc(O)cc1; Pro(3S-OH,4S-Me) = C[C@H]1CN[C@H](C(=O)O)[C@H]1O; Hyp = O=C(O)[C@@H]1C[C@@H](O)CN1

Tests used:
Format in all cases: functional
[1] = system: Candida dubliniensis; assay: Antifungal activity against Candida dubliniensis 9453 after 24 hrs; conditions: Candida dubliniensis, 9453, 24 h
In short: (§1)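 CLSI M27-A3 broth microdilution. Yeast inoculum was adjusted with a hemocytometer. MIC was read at 24 h or 48 h as the lowest concentration giving 50% growth inhibition.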

[2] = system: Candida dubliniensis; assay: Antifungal activity against Candida dubliniensis 9453 after 48 hrs; conditions: Candida dubliniensis, 9453, 48 h; in short: as §1
[3] = system: Candida dubliniensis; assay: Antifungal activity against Candida dubliniensis 9456 after 24 hrs; conditions: Candida dubliniensis, 9456, 24 h; in short: as §1
[4] = system: Candida dubliniensis; assay: Antifungal activity against Candida dubliniensis 9456 after 48 hrs; conditions: Candida dubliniensis, 9456, 48 h; in short: as §1
[5] = system: Candida dubliniensis; assay: Antifungal activity against Candida dubliniensis 10031 after 24 hrs; conditions: Candida dubliniensis, 10031, 24 h; in short: as §1
[6] = system: Candida dubliniensis; assay: Antifungal activity against Candida dubliniensis 10031 after 48 hrs; conditions: Candida dubliniensis, 10031, 48 h; in short: as §1
[7] = system: Candida dubliniensis; assay: Antifungal activity against Candida dubliniensis 10032 after 24 hrs; conditions: Candida dubliniensis, 10032, 24 h; in short: as §1
[8] = system: Candida dubliniensis; assay: Antifungal activity against Candida dubliniensis 10032 after 48 hrs; conditions: Candida dubliniensis, 10032, 48 h; in short: as §1
[9] = system: Candida dubliniensis; assay: Antifungal activity against Candida dubliniensis 10033 after 24 hrs; conditions: Candida dubliniensis, 10033, 24 h; in short: as §1
[10] = system: Candida dubliniensis; assay: Antifungal activity against Candida dubliniensis 10033 after 48 hrs; conditions: Candida dubliniensis, 10033, 48 h; in short: as §1
[11] = system: Candida dubliniensis; assay: Antifungal activity against Candida dubliniensis 10034 after 24 hrs; conditions: Candida dubliniensis, 10034, 24 h; in short: as §1
[12] = system: Candida dubliniensis; assay: Antifungal activity against Candida dubliniensis 10034 after 48 hrs; conditions: Candida dubliniensis, 10034, 48 h; in short: as §1
[13] = system: Candida dubliniensis; assay: Antifungal activity against Candida dubliniensis 10035 after 24 hrs; conditions: Candida dubliniensis, 10035, 24 h; in short: as §1
[14] = system: Candida dubliniensis; assay: Antifungal activity against Candida dubliniensis 10035 after 48 hrs; conditions: Candida dubliniensis, 10035, 48 h; in short: as §1
[15] = system: Candida dubliniensis; assay: Antifungal activity against Candida dubliniensis 9453 by hemocytometry
In short: (§2)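 Minimal fungicidal concentration from the broth dilution test, defined as the lowest drug level giving ≥99.9% reduction in CFU/ml. Inocula were adjusted by hemocytometer.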

[16] = system: Candida dubliniensis; assay: Antifungal activity against Candida dubliniensis 9456 by hemocytometry; in short: as §2
[17] = system: Candida dubliniensis; assay: Antifungal activity against Candida dubliniensis 10031 by hemocytometry; in short: as §2
[18] = system: Candida dubliniensis; assay: Antifungal activity against Candida dubliniensis 10032 by hemocytometry; in short: as §2
[19] = system: Candida dubliniensis; assay: Antifungal activity against Candida dubliniensis 10033 by hemocytometry; in short: as §2
[20] = system: Candida dubliniensis; assay: Antifungal activity against Candida dubliniensis 10034 by hemocytometry; in short: as §2
[21] = system: Candida dubliniensis; assay: Antifungal activity against Candida dubliniensis FMR 10032 infected in immunosuppressed OF1 mouse assessed as fungal count in kidney at 1 mg/kg/day, iv […]
In short: (§3)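 Male OF1 mice, 10 per group, were immunosuppressed on infection day with cyclophosphamide 200 mg/kg i.p. plus 5-fluorouracil 150 mg/kg i.v., then challenged i.v. with 1.5 × 10^5 CFU. Drug was given at 1 mg/kg i.v. once daily for 5 days, starting 24 h after challenge. One day after treatment ended, kidney and spleen homogenates were plated in 10-fold dilutions on Sabouraud agar (35°C, 3 days) and mean log10 CFU was reported.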

[22] = system: Candida dubliniensis; assay: Antifungal activity against Candida dubliniensis 9453 assessed as compound concentration at which paradoxical growth of observed after 48 hrs
In short: (§4)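 Broth dilution susceptibility testing of yeasts per CLSI reference method M27-A3, with inocula adjusted by hemocytometer count. Wells were read at 24 and 48 h. The paradoxical growth range is the span of drug concentrations (μg/ml) over which growth reappeared above the inhibitory concentration. Where growth occurred across the entire concentration range (trailing), no range was determined.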

[23] = system: Candida dubliniensis; assay: Antifungal activity against Candida dubliniensis 9456 assessed as compound concentration at which paradoxical growth of observed after 48 hrs; in short: as §4
[24] = system: Candida dubliniensis; assay: Antifungal activity against Candida dubliniensis FMR 10034 infected in OF1 mouse assessed as fungal count in spleen at 1 mg/kg/day, iv […]
In short: (§5)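 Immunocompetent male OF1 mice, 10 per group, were challenged i.v. with 1.5 × 10^7 CFU. Drug was given i.v. once daily at 1 or 10 mg/kg for 3 days, starting 24 h post-challenge; controls were untreated. Mice were killed 1 day after the last dose. Kidneys and spleen were homogenized in saline, serial 10-fold dilutions were plated on Sabouraud agar at 35°C for 3 days, and mean log10 CFU was reported.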

[25] = system: Candida dubliniensis; assay: Antifungal activity against Candida dubliniensis 10033 assessed as compound concentration at which paradoxical growth of observed after 48 hrs; in short: as §4
[26] = system: Candida dubliniensis; assay: Antifungal activity against Candida dubliniensis 10034 assessed as compound concentration at which paradoxical growth of observed after 48 hrs
In short: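 In the same broth dilution (CLSI M27-A3) tests, read at 24 or 48 h, this is the range of drug concentrations over which paradoxical growth appeared. It was not set when growth occurred across the whole tested range (trailing).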

[27] = system: Candida dubliniensis; assay: Antifungal activity against Candida dubliniensis FMR 10032 infected in OF1 mouse assessed as fungal count in kidney at 10 mg/kg/day, iv […]; in short: as §5
[28] = system: Candida dubliniensis; assay: Antifungal activity against Candida dubliniensis FMR 10032 infected in OF1 mouse assessed as fungal count in kidney at 1 mg/kg/day, iv […]; in short: as §5
[29] = system: Candida dubliniensis; assay: Antifungal activity against Candida dubliniensis FMR 10032 infected in OF1 mouse assessed as fungal count in spleen at 10 mg/kg/day, iv […]; in short: as §5
[30] = system: Candida dubliniensis; assay: Antifungal activity against Candida dubliniensis FMR 10032 infected in OF1 mouse assessed as fungal count in spleen at 1 mg/kg/day, iv […]; in short: as §5
[31] = system: Candida dubliniensis; assay: Antifungal activity against Candida dubliniensis FMR 10034 infected in OF1 mouse assessed as fungal count in kidney at 10 mg/kg/day, iv […]; in short: as §5
[32] = system: Candida dubliniensis; assay: Antifungal activity against Candida dubliniensis FMR 10034 infected in OF1 mouse assessed as fungal count in kidney at 1 mg/kg/day, iv […]; in short: as §5
[33] = system: Candida dubliniensis; assay: Antifungal activity against Candida dubliniensis FMR 10034 infected in OF1 mouse assessed as fungal count in spleen at 10 mg/kg/day, iv […]; in short: as §5
[34] = system: Candida dubliniensis; assay: Antifungal activity against Candida dubliniensis FMR 10032 infected in immunosuppressed OF1 mouse assessed as fungal count in spleen at 1 mg/kg/day, iv […]; in short: as §3
[35] = system: Candida dubliniensis; assay: Antifungal activity against Candida dubliniensis FMR 10034 infected in immunosuppressed OF1 mouse assessed as fungal count in kidney at 1 mg/kg/day, iv […]; in short: as §3
[36] = system: Candida dubliniensis; assay: Antifungal activity against Candida dubliniensis FMR 10034 infected in immunosuppressed OF1 mouse assessed as fungal count in spleen at 1 mg/kg/day, iv […]; in short: as §3

CCCCCOc1ccc(-c2ccc(-c3ccc(C(=O)N[C@H]4C[C@@H](O)[C@@H](O)NC(=O)[C@@H]5[C@@H](O)[C@@H](C)CN5C(=O)[C@H]([C@@H](C)O)NC(=O)[C@H]([C@H](O)[C@@H](O)c5ccc(O)cc5)NC(=O)[C@@H]5C[C@@H](O)CN5C(=O)[C@H]([C@@H](C)O)NC4=O)cc3)cc2)cc1 [ANIDULAFUNGIN] ({pTerphenylCO(4''-OnC5H11)}-[Orn(4R-OH,5R-OH)]T[Hyp][hTyr(3S-OH,4S-OH)]T[Pro(3S-OH,4S-Me)]; lactam 1-C)
MIC50 [1]: < 0.03 µg/mL | MIC50 [2]: < 0.03 µg/mL | MIC50 [3]: < 0.03 µg/mL | MIC50 [4]: < 0.03 µg/mL | MIC50 [5]: < 0.03 µg/mL | MIC50 [6]: < 0.03 µg/mL | MIC50 [7]: < 0.03 µg/mL | MIC50 [8]: < 0.03 µg/mL | MIC50 [9]: < 0.03 µg/mL | MIC50 [10]: 0.06 µg/mL (≈ 0.0526 µM) | MIC50 [11]: < 0.03 µg/mL | MIC50 [12]: < 0.03 µg/mL | MIC50 [13]: < 0.03 µg/mL | MIC50 [14]: < 0.03 µg/mL | MFC [15]: > 16 µg/mL | MFC [16]: > 16 µg/mL | MFC [17]: > 16 µg/mL | MFC [18]: 2 µg/mL (≈ 1.75 µM) | MFC [19]: 2 µg/mL (≈ 1.75 µM) | MFC [20]: > 16 µg/mL | log10cfu [21]: 5.75 | Activity [22]: 4 µg/mL | Activity [23]: 8 µg/mL | log10cfu [24]: 4.54 | Activity [25]: 4 µg/mL | Activity [26]: 4 µg/mL | log10cfu [27]: 2.95 | log10cfu [28]: 5.65 | log10cfu [29]: 2.64 | log10cfu [30]: 4.21 | log10cfu [31]: 4.63 | log10cfu [32]: 6.33 | log10cfu [33]: 4.25 | log10cfu [34]: 2.62 | log10cfu [35]: 5.94 | log10cfu [36]: 2.96
